In PubChem BioAssay AID624315 (Broad Institute, 2012):
“And” between values parts separate entries of the source, which are not always exact repeats. Equal values may be shown once. The source made the active and inactive calls.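 How the source made its calls: active means compounds lowering cell ATP signal whose fitted IC50 is at or below twice the top valid tested dose; inconclusive means flat fit with 30 to 70% inhibition, or poor fit; inactive means the rest.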

Tests used:
[1] = system: SK-MEL-5 melanoma viability, CellTiter-Glo ATP, 24 h; test: SK-MEL-5 parental cell viability reduction, dose response, orthogonal assay for MITF inhibitor project, CellTiter-Glo luminescence, dry powder samples, set 3 (AID 624315)
In short: (§1)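 Material: SK-MEL-5 human melanoma cells, parental non-reporter line | Doses: Multi-dose compound pinning | Medium: Phenol red-free medium | Measure: Cell viability inferred from cellular ATP level | Schedule: 24 h treatment at 37 °C, 5 min RT before reading | Technique: CellTiter-Glo luminescence measuring cellular ATP content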

[2] = as above; conditions: SK-MEL-5 melanoma viability, CellTiter-Glo ATP, 24 h; at 35 µM (top of the series)
In short: as §1

| SMILES | IC50 [1] | activity change, negative = inhibition [2] |
| --- | --- | --- |
| CN1CCN(C2=C(NS(=O)(=O)c3ccccc3)C(=O)c3ccccc3C2=O)CC1 | 18.2 µM | – |
| CCN(CC)CCCNC1=C(N(C)C(C)=O)C(=O)c2ccccc2C1=O | 5.52 µM | – |
| CCN1CCN(C2=C(Nc3ccccc3)C(=O)c3ccccc3C2=O)CC1 | 28.1 µM | – |
| COc1ccc(C(=O)NC2=C(c3ccc(OC)cc3)C(=O)c3ccccc3C2=O)cc1 | 15.6 µM | – |
| COc1cccc(-c2cc(C(=O)NC3=C(Cl)C(=O)c4ccccc4C3=O)ccc2OC)c1 | 34 µM | – |
| COc1ccc(C2=C(NC(=O)c3cccc(Cl)c3)C(=O)c3ccccc3C2=O)cc1 | 27.7 µM | – |
| COc1ccc(C2=C(NC(=O)c3ccccc3Cl)C(=O)c3ccccc3C2=O)cc1 | 17.6 µM | – |
| COc1ccc(C(=O)NC2=C(c3ccc(OC(F)(F)F)cc3)C(=O)c3ccccc3C2=O)cc1 | > 70 µM (inactive) | – |
| COc1ccc(C2=C(NC(=O)c3ccc4ccccc4c3)C(=O)c3ccccc3C2=O)cc1 | > 70 µM (inactive) | – |
| COc1ccc(C2=C(NC(=O)c3ccc(Cl)cc3)C(=O)c3ccccc3C2=O)cc1 | 34.6 µM | – |
| C=CCNC1=C(NS(=O)(=O)c2ccc(Br)cc2)C(=O)c2ccccc2C1=O | 29.9 µM | – |
| COc1ccc(S(=O)(=O)N(C(C)=O)c2ccc(OC(C)=O)c3ccccc23)cc1[N+](=O)[O-] | 31.6 µM | – |
| O=C(NC1=C(c2ccc(OC(F)(F)F)cc2)C(=O)c2ccccc2C1=O)c1ccc(Br)cc1 | > 70 µM (inactive) | – |
| O=C(NC1=C(N2CCOCC2)C(=O)c2ccccc2C1=O)c1ccccc1 | 20.1 µM | – |
| C[C@@H](NC1=C(Nc2ccccc2)C(=O)c2ccccc2C1=O)c1ccccc1 | > 70 µM (inactive) | – |
| COc1ccc(C2=C(NC(=O)c3ccc(OC)cc3-c3cccc(OC)c3)C(=O)c3ccccc3C2=O)cc1 | > 70 µM (inactive) | – |
| O=C(NC1=C(N2CCOCC2)C(=O)c2ccccc2C1=O)c1ccc(Br)cc1 | 32 µM | – |
| C=CCNC1=C(N(C)C(C)=O)C(=O)c2ccccc2C1=O | 0.79 µM | – |
| NC1=C(NC(=O)c2ccccc2)C(=O)c2ccccc2C1=O | 19.8 µM | – |
| O=C(NC1=C(c2ccc(Oc3ccccc3)cc2)C(=O)c2ccccc2C1=O)c1ccccc1 | > 70 µM (inactive) | – |
| CC1CCN(CC(CS(=O)(=O)c2ccc([N+](=O)[O-])cc2)N2CCC(C)CC2)CC1 (stereo not drawn) | > 70 µM (inactive) | – |
| O=C1C(Nc2ccccc2)=C(N2CCCCC2)C(=O)c2ccccc21 | 18.1 µM | – |
| COc1ccc(C2=C(NC(=O)c3cccc(OC)c3)C(=O)c3ccccc3C2=O)cc1 | 29 µM | – |
| CC(=O)NC1=C(c2cccc(Cl)c2)C(=O)c2ccccc2C1=O | 14 µM | – |
| O=C1C(Nc2ccccc2)=C(N2CCN(c3ccccc3)CC2)C(=O)c2ccccc21 | > 70 µM (inactive) | – |

| SMILES | IC50 [1] | activity change, negative = inhibition [2] |
| --- | --- | --- |
| CCN1CCN(C2=C(N(C)C(C)=O)C(=O)c3ccccc3C2=O)CC1 | 6.41 µM | – |
| CC(=O)N(C)C1=C(N2CCOCC2)C(=O)c2ccccc2C1=O | 10.1 µM | – |
| CN1CCN(C2=C(NC(=O)c3ccc(Br)cc3)C(=O)c3ccccc3C2=O)CC1 | 6.69 µM | – |
| CCN1CCN(C2=C(NC(=O)c3ccccc3)C(=O)c3ccccc3C2=O)CC1 | 8.63 µM | – |
| O=C1C=C(Nc2ccccc2)C(=O)c2ccccc21 | 5.05 µM | – |
| O=C(NC1=C(c2ccccc2)C(=O)c2ccccc2C1=O)c1ccco1 | 25.7 µM | – |
| O=C(NC1=C(c2ccccc2)C(=O)c2ccccc2C1=O)c1ccc(Br)cc1 | > 70 µM (inactive) | – |
| O=C1C(Nc2ccccc2)=C(N2CCOCC2)C(=O)c2ccccc21 | 27 µM | – |
| CN1CCN(C2=C(NS(=O)(=O)c3cccs3)C(=O)c3ccccc3C2=O)CC1 | > 70 µM (inactive) | – |
| C=CCNC1=C(N2CCCCC2)C(=O)c2ccccc2C1=O | 5.3 µM | – |
| C=CCNC1=C(N2CCN(CC)CC2)C(=O)c2ccccc2C1=O | 17.9 µM | – |
| COc1cccc(C2=C(NC(=O)c3ccccc3)C(=O)c3ccccc3C2=O)c1 | 22.5 µM | – |
| C=CCNC1=C(N2CCOCC2)C(=O)c2ccccc2C1=O | 11 µM | – |
| CN1CCN(C2=C(NS(=O)(=O)c3ccc(Br)s3)C(=O)c3ccccc3C2=O)CC1 | 30 µM | – |
| Cc1ccc(C(=O)NC2=C(c3ccccc3)C(=O)c3ccccc3C2=O)o1 | 23.6 µM | – |
| C=CCNC1=C(Cl)C(=O)c2ccccc2C1=O | 9.72 µM and 12.1 µM | – |
| O=C(NC1=C(Cl)C(=O)c2ccccc2C1=O)c1ccccc1 | 9.1 µM | – |
| CCN1c2ccccc2NC2N=C(OC)C(c3ccccc3)C21 (stereo not drawn) | 23.9 µM | – |
| O=C(NC1=C(N2CCSCC2)C(=O)c2ccccc2C1=O)c1ccccc1 | 29.9 µM | – |
| C=CCNC1=C(NCC=C)C(=O)c2ccccc2C1=O | – | -5.12% (inactive) |
| O=C1C(NS(=O)(=O)c2ccc(Br)s2)=C(N2CCSCC2)C(=O)c2ccccc21 | > 70 µM (inactive) | – |
| COC1=C(NS(=O)(=O)c2ccccc2)C(=O)c2ccccc2C1=O | 21.7 µM | – |
| O=C1C(NS(=O)(=O)c2ccc(Br)cc2)=C(N2CCOCC2)C(=O)c2ccccc21 | 35.4 µM | – |
| CCN1CCN(C2=C(NC(=O)c3ccc(Br)cc3)C(=O)c3ccccc3C2=O)CC1 | 8.82 µM | – |
| NC1=CC(=O)c2ccccc2C1=O | 12.4 µM | – |

| SMILES | IC50 [1] | activity change, negative = inhibition [2] |
| --- | --- | --- |
| O=C1C(NS(=O)(=O)c2cccs2)=C(N2CCCCC2)C(=O)c2ccccc21 | > 70 µM (inactive) | – |
| C=CCNC1=C(NCCCN(CC)CC)C(=O)c2ccccc2C1=O | 15.6 µM | – |
| CCN(CC)CCCNC1=C(Nc2ccccc2)C(=O)c2ccccc2C1=O | 34 µM | – |
| O=C1C(NS(=O)(=O)c2ccc(Br)cc2)=C(c2ccccc2)C(=O)c2ccccc21 | > 70 µM (inactive) | – |
| C=CCNC1=C(N2CCN(C)CC2)C(=O)c2ccccc2C1=O | 25.3 µM | – |
| O=C1C(NS(=O)(=O)c2ccc(Br)cc2)=C(c2ccc(OC(F)(F)F)cc2)C(=O)c2ccccc21 | > 70 µM (inactive) | – |
| CC(=O)NC1=C(c2ccccc2)C(=O)c2ccccc2C1=O | 18.3 µM | – |
| C=CCNC1=C(N2CCSCC2)C(=O)c2ccccc2C1=O | 10.9 µM | – |
| CC(=O)NC1=C(c2ccc3c(c2)oc2ccccc23)C(=O)c2ccccc2C1=O | 25.3 µM | – |
| CC(=O)N(C)C1=C(N2CCCCC2)C(=O)c2ccccc2C1=O | 4.42 µM | – |
| O=C(NC1=C(c2ccccc2)C(=O)c2ccccc2C1=O)c1ccccc1 | 26.1 µM | – |
| CC(=O)NC1=C(c2ccc(Cl)cc2)C(=O)c2ccccc2C1=O | 13.4 µM | – |
| C=C1C(=O)OC2C1CC/C(C)=C\CCC1(C)OC21 (stereo not drawn) | > 47 µM (inactive) | – |
| CN1CCN(C2=C(Nc3ccccc3)C(=O)c3ccccc3C2=O)CC1 | 23.4 µM | – |
| COc1ccc(C2=C(NC(=O)c3ccccc3OC)C(=O)c3ccccc3C2=O)cc1 | > 70 µM (inactive) | – |
| COc1ccc(C2=C(NC(C)=O)C(=O)c3ccccc3C2=O)cc1 | 13.9 µM | – |
| CN1CCN(C2=C(NC(=O)c3ccccc3)C(=O)c3ccccc3C2=O)CC1 | 9.27 µM | – |
| O=C1C(Nc2ccccc2)=C(NS(=O)(=O)c2ccccc2[N+](=O)[O-])C(=O)c2ccccc21 | > 70 µM (inactive) | – |
| C=CCNC1=C(NCCN(CC)CC)C(=O)c2ccccc2C1=O | 14 µM | – |
| CN1CCN(C2=C(NS(=O)(=O)c3ccc(Br)cc3)C(=O)c3ccccc3C2=O)CC1 | > 70 µM (inactive) | – |
| CC(=O)N(C)C1=C(N2CCN(C)CC2)C(=O)c2ccccc2C1=O | 4.63 µM | – |
| Cc1nc2ccccc2n1/N=C/c1ccc([N+](=O)[O-])s1 | 20.1 µM | – |
| O=C(NC1=C(N2CCN(c3ccccc3)CC2)C(=O)c2ccccc2C1=O)c1ccccc1 | > 70 µM (inactive) | – |
